From ChEMBL document CHEMBL1255333, “Comparison of the in vitro efficacies of moxifloxacin and amoxicillin against Listeria monocytogenes” (2008)
Activity calls are given as the source filed them.

Legend:
[1] = system: Listeria monocytogenes; experiment: Antibacterial activity against intracellular Listeria monocytogenes EGDe infected in bone marrow-derived BALB/c mouse macrophage assessed as prevention of bacterial release and spread of infection by preventing macrophage lysis after 24 hrs; assay type: functional, organism-based
[2] = system: Listeria monocytogenes; experiment: Antibacterial activity against intracellular Listeria monocytogenes EGDe infected in bone marrow-derived BALB/c mouse macrophage assessed as reduction in bacterial count at four-eitght times of MIC after 3 hrs; assay type: functional, organism-based
In short: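 Bone marrow macrophages from BALB/c mice (7-8 weeks) were differentiated for 7 days in RPMI 1640 with 10% decomplemented FCS and 10% L-cell medium, at 37°C and 10% CO2. Cells at 3 x 10^5/ml were infected for 15 min at a bacteria:macrophage ratio of 10:1, washed, and preincubated for 45 min. They were then given antibiotic for up to 24 h, lysed in 0.1% Triton X-100, and plated in triplicate. Results are CFU/well, means ± SE of three experiments.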

[3] = system: Listeria monocytogenes; experiment: Antibacterial activity against intracellular Listeria monocytogenes EGDe infected in bone marrow-derived BALB/c mouse macrophage assessed as reduction in the formation of filopodium-like projections at >= MIC after 48 hrs by microscopy; assay type: functional, organism-based
[4] = system: Listeria monocytogenes; experiment: Antibacterial activity against intracellular Listeria monocytogenes EGDe infected in bone marrow-derived BALB/c mouse macrophage assessed as reduction in the number of infected macrophages after 3 hrs; assay type: functional, organism-based
In short: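 Infected BALB/c bone marrow macrophages were stained with May-Grunwald-Giemsa and examined microscopically to determine the infection rate. Observations were made at 3, 6 and 24 h of exposure to antibiotic at 1x MIC or Cmax, or with no antibiotic.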

[5] = system: Listeria monocytogenes; experiment: Antibacterial activity against extracellular Listeria monocytogenes EGDe at 400 times of MIC by time-kill study; assay type: functional, organism-based
In short: (§1)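 EGDe inoculum of 5 x 10^8 bacteria in Mueller-Hinton broth at 37°C. Antibiotic was added at 1x, 4x, 8x or 400x MIC. Counts were done in triplicate at set times by plating serial 10-fold dilutions on BHI agar, with or without 2 µg/ml moxifloxacin, for 48 h. Results are CFU/ml, means ± SE of three experiments. Bactericidal was defined as a >3-log10 drop at 24 h.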

[6] = system: Listeria monocytogenes; experiment: Antibacterial activity against extracellular Listeria monocytogenes EGDe at MIC by time-kill study; assay type: functional, organism-based; in short: as §1
[7] = system: Listeria monocytogenes; experiment: Antibacterial activity against extracellular Listeria monocytogenes EGDe at four times of MIC by time-kill study; assay type: functional, organism-based; in short: as §1
[8] = system: Listeria monocytogenes; experiment: Antibacterial activity against extracellular Listeria monocytogenes EGDe assessed as reduction in bacterial count at four times of MIC after 6 hrs by time-kill study; assay type: functional; in short: as §1
[9] = system: Listeria monocytogenes; experiment: Antibacterial activity against extracellular Listeria monocytogenes EGDe assessed as reduction in bacterial count at four times of MIC after 24 hrs by time-kill study; assay type: functional, organism-based; in short: as §1
[10] = system: Listeria monocytogenes; experiment: Antibacterial activity against intracellular Listeria monocytogenes EGDe infected in bone marrow-derived BALB/c mouse macrophage assessed as changes in morphology of intracellular bacteria observed to be ghostly, chained, and elongated at >= MIC after 48 hrs by microscopy; assay type: functional, organism-based
[11] = system: Listeria monocytogenes; experiment: Antibacterial activity against extracellular Listeria monocytogenes EGDe assessed as reduction in bacterial count at eight times of MIC after 6 hrs by time-kill study; assay type: functional; in short: as §1
[12] = system: Listeria monocytogenes; experiment: Antibacterial activity against extracellular Listeria monocytogenes EGDe assessed as reduction in bacterial count at eight times of MIC after 24 hrs by time-kill study; assay type: functional, organism-based; in short: as §1

| SMILES | Activity [1] | Activity [2] | Activity [3] | Activity [4] | Activity [5] | Activity [6] | Activity [7] | log10CFU/ml [8] | Activity [9] | Activity [10] | log10CFU/ml [11] | Activity [12] |
| --- | --- | --- | --- | --- | --- | --- | --- | --- | --- | --- | --- | --- |
| CC1(C)S[C@@H]2[C@H](NC(=O)[C@H](N)c3ccc(O)cc3)C(=O)N2[C@H]1C(=O)O | inactive | inactive | inactive | inactive | Active | inactive | Active | – | – | – | – | – |
| COc1c(N2C[C@@H]3CCCN[C@@H]3C2)c(F)cc2c(=O)c(C(=O)O)cn(C3CC3)c12 [MOXIFLOXACIN] | Active | Active | Active | – | – | inactive | Active | 3 | Active | Active | 3 | Active |
